Assay results from the RNAGym collection of RNA variant scans (doi:10.1126/science.aae0568).
Variants at the floor of the assay were thinned out.

B1: tRNA (parent)
chain: GUUCCGUUGGCGUAAUGGUAACGCGUCUCCCUCCUAAGGAGAAGACUGCGGGUUCGAGUCCCGUACGGAACG

Variants of: B1
Test: yeast fitness relative to wild type (ratio to wild type); higher = fitter; tRNA-Arg(CCU), competitive growth, 37 C, YPD
How it was run: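 Amplicons of the tRNA-Arg(CCU) gene were sequenced, 100-nucleotide paired-end, from the start population and from each end population of a pooled yeast competition. The competition, in six parallel replicates, lasted 24 hours in YPD at 37°C. Fitness relative to wild type was calculated from changes in genotype frequencies. Genotypes had to have ≥ 100 starting reads, and estimates < 0.5 were set to 0.5.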

Variant | yeast fitness
C11G A14C A37C G44C | ≤ 0.5
C11G A14U C24A A57C | 0.572
C11G A20U C22G A43C | ≤ 0.5
C11A U32C G67A | 0.606
C11A C31G C33U C61G U64A | ≤ 0.5
C11G A20C C24G A37G | 0.542
C11A G68C | 0.656
C11A C27U C60G | 0.532
C11A G51A U53A | ≤ 0.5
C11A U59C | 0.527
C11G A15U C55U | ≤ 0.5
C11G A20U C27G C29U C62U | ≤ 0.5
C11G A20C A43G U59C | ≤ 0.5
C11A C30G A45U G56C | ≤ 0.5
C11A U19C C31U U53A | ≤ 0.5
C11G A14U G17A A36G G41A U53A G58C A70C | ≤ 0.5
C11G A15C C24G C46A C66U | ≤ 0.5
C11G A15G C22A U26A A40U C49U | ≤ 0.5
C11G A14C C33G A45U C62G A65G | ≤ 0.5
C11A U35A | 0.535
C11G A14G G48A C55U A65C | 0.759
C11A C33A A36C G63C C66G | 0.582
C11A C29A G67C | ≤ 0.5
C11A C27G G67C | ≤ 0.5

Variant | yeast fitness
C11G A15C C24U A43U C66U | ≤ 0.5
C11A C27G U35A A43U | ≤ 0.5
C11A C30U G56A A69C | ≤ 0.5
C11G A15U C34A A42C | ≤ 0.5
C11A G17A U35G | ≤ 0.5
C11A G17A U35G U59C | 0.568
C11A C27A C55U G63A G67C | ≤ 0.5
C11A C29A A42G | ≤ 0.5
C11A C27G C61A | ≤ 0.5
C11A G41A G56A C62A | ≤ 0.5
C11A G25C U26C C29U A65C A70U | 0.558
C11G A20G U53C | ≤ 0.5
C11A U28G C33A A42C A65U | ≤ 0.5
C11A U16C U32G C49G C62U | ≤ 0.5
C11A C30A G52C A65G | ≤ 0.5
C11A C31U C34U G58C C60U C62U G63C | ≤ 0.5
C11A G17C C22G G23C G58C A70G | ≤ 0.5
C11A U35G G67A | 0.52
C11A C34A C55U C60A | ≤ 0.5
C11A G58A G68U | ≤ 0.5
C11A G58A G68A | 0.621
C11A C27G U32C C33U C62U A65G | ≤ 0.5
C11G A15U C24G A40G A42U | ≤ 0.5
C11G A20C C24G C66U | ≤ 0.5

Variant | yeast fitness
C11G A20U | 0.692
C11G A20C | 0.615
C11A U26A | 0.687
C11A C55G C66A | ≤ 0.5
C11G A20G U47G | ≤ 0.5
C11G A14G A37G G44A C60A C62U U64C G68A A69C | ≤ 0.5
C11A U28C C46A C55U C61U | ≤ 0.5
C11G A21G G23C C30A | 0.733
C11A C29A G52C G68C | ≤ 0.5
C11A U28G C34U G67A | ≤ 0.5
C11A C62A A65C | ≤ 0.5
C11A U54A | 0.602
C11A U54C | 0.596
C11A U35A A37C A43G | 0.511
C11G A14G G48A C55U C66U G68C A69U | ≤ 0.5
C11A C27U G41C A42G C60G | ≤ 0.5
C11A G12C | 0.612
C11A C33U C49U C61U | ≤ 0.5
C11A G44A G48A | 0.68
C11A U16C C34G A65G G67A | ≤ 0.5
C11A G17A C62U C66U | ≤ 0.5
C11G A20C C24U A36C U47A G56C C60G | ≤ 0.5
C11G A14G G18C A20U C33U C62U G63A | ≤ 0.5
C11A C29G A65U G68A | ≤ 0.5

Variant | yeast fitness
C11A G25A U53A | ≤ 0.5
C11A U19A C55A C61U | 0.605
C11A U16C U32G A36G C49G C55A | 0.53
C11A G12A G23A C33G A45C | ≤ 0.5
C11A G25C G44A A57G | ≤ 0.5
C11A U32A C33U G68C | ≤ 0.5
C11A C33U U54C | ≤ 0.5
C11A C30G | ≤ 0.5
C11A C30U | 0.598
C11A C30A | 0.523
C11A U59C C60A U64A | ≤ 0.5
C11G A15U C22U A42G C66U | ≤ 0.5
C11A G17U A20G C31A | ≤ 0.5
C11A C33A A36C | 0.506
C11A G52A C62U | ≤ 0.5
C11G A14C C30U G67U | ≤ 0.5
C11A C30G C31U U32C A42G G52A | ≤ 0.5
C11A C34G A65U | ≤ 0.5
C11A G58A G68A A69U A70U | ≤ 0.5
C11A C31A C66G A69U | ≤ 0.5
C11A U28C A42G A43U C46U C62U | ≤ 0.5
C11A U16C G18C A45C A57C G68A | ≤ 0.5
C11A U19G A36G C62A A69C | ≤ 0.5
C11A C34G U59G | ≤ 0.5

Variant | yeast fitness
C11A C29G | 0.654
C11A U53G | 0.577
C11G A20C C24G | ≤ 0.5
C11A C33U A43U G67A | ≤ 0.5
C11A C27G U59A | ≤ 0.5
C11G A14C G18C C29G C49U A65C | ≤ 0.5
C11A G18A A36G A42C | 0.711
C11G A14G A21U A40U U54A C55U | ≤ 0.5
C11G A15G | 0.596
C11A U13G C34G A43U C61G | ≤ 0.5
C11A U32C | 0.739
C11A U28C A69U | ≤ 0.5
C11A C66G | 0.613
C11G A15C C34U G48A C55U | 0.759
C11A C31A G44C A65G | 0.553
C11A C31A G44C A65U | ≤ 0.5
C11G A15G U54G | ≤ 0.5
C11A C27U C46G | 0.524
C11G A15G C33G A37G C60A | 0.582
C11A C29U C33U | ≤ 0.5
C11A U13A A20G G68C A69C | 0.626
C11A G56A | 0.739
C11A G56C | ≤ 0.5
C11A C29A G56A C66G | ≤ 0.5

Variant | yeast fitness
C11A U13A A20U | ≤ 0.5
C11A C31U U53A | 0.513
C11G A20U C24A G25C A40G G58C | ≤ 0.5
C11A C31A C61A | 0.563
C11G A20C A42C C49U A57U | ≤ 0.5
C11A C31A C61G A65C A70C | ≤ 0.5
C11A U16C G18C A45C A57C G68C A69G | ≤ 0.5
C11G A15G U26A U32A G38A A40C | 0.546
C11G A21C A36U | 0.511
C11A C31G A70U | ≤ 0.5
C11A U32G C61A | 0.58
C11G A14U G17A C61G C62G | ≤ 0.5
C11G A20C C49G | ≤ 0.5
C11A C27U C61G | ≤ 0.5
C11G A20G C24U U28C | ≤ 0.5
C11A C27U C49A | 0.752
C11A G51C | 0.585
C11A C46G | 0.651
C11A C46A | 0.745
C11A U13G C27G | ≤ 0.5
C11A C30G A45U A57G C60A | ≤ 0.5
C11A C29A C46A A70G | 0.541
C11A C31G A42U | 0.537
C11A C27U C33U U35C C61G A65G | ≤ 0.5

Variant | yeast fitness
C11A G12C U53G A65U | ≤ 0.5
C11G A14G U35A C66U | 0.535
C11A U59G G63C | ≤ 0.5
C11A U47C | 0.689
C11A G39A | 0.63
C11A U35A U53A | ≤ 0.5
C11A U64C | 0.638
C11A G25A G58C A65G | 0.568
C11G A15C C34U U47C G48A C55U | ≤ 0.5
C11A C29U C31G G58C | ≤ 0.5
C11A C49G A69U | 0.585
C11A U35A A37U | ≤ 0.5
C11A U19C A21U A43U G58C C60A C66U | 0.531
C11A U19G A36G U54C A65U | 0.538
C11A C31U | 0.664
C11A C31A | 0.524
C11G A20C C24G G63A C66U | ≤ 0.5
C11A U13C C27A G63A | ≤ 0.5
C11G A14U A21U A69U | ≤ 0.5
C11A C33U | 0.533
C11A C33G | 0.654
C11G A14U C24A C60A | ≤ 0.5
C11A U13A A20U G63A A65U | ≤ 0.5
